Results on eight compounds are retold here after ChEMBL document CHEMBL1125675, “Synthesis and in vitro biological activity of new deaza analogues of folic acid, aminopterin, and methotrexate with an L-ornithine side chain” (J Med Chem, 1991).

Where only a bound is given, the exact number is not on record here.

As a reminder, the IC50 is the concentration at which inhibition is half-maximal. A low value points to inhibition by little substance.

The nature of assay [1]: Inhibitory activity against growth of WI-L2 human leukemic cells. As to conditions: WIL2.
A further assay addresses T1, Dihydrofolate reductase (Homo sapiens, UniProt P00374).
T1 sequence (P00374 whole entry): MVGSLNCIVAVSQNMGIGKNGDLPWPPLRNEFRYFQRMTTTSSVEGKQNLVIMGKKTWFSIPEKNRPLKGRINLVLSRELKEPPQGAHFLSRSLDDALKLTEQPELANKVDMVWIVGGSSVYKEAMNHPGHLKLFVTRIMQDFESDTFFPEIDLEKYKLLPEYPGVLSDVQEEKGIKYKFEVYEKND
Nature of the assay: Inhibition of dihydrofolate reductase(DHFR) enzyme from human leukemic lymphoblasts. In outline: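 Spectrophotometric read-out at 340 nm. Enzyme was DHFR purified from human leukemic lymphoblasts (WI-L2/M4).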

For another assay, the system named is L1210. Nature of the assay: Inhibitory activity against growth of L1210 murine leukemic cells. In kind it is functional, cell-based. As to conditions: Mus musculus. In outline:
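Growth inhibition was measured by an adapted tetrazolium salt method after 48-h exposure. Cells were grown in RPMI 1640 with 10% fetal bovine serum plus antibiotics. Results are expressed as IC50.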

In the case of `NCCCC(NC(=O)c1ccc(NCc2cnc3nc(N)nc(N)c3n2)cc1)C(=O)O` (centres undefined), the IC50 in assay [1] was determined as 2600 nM.
For `NCCCC(NC(=O)c1ccc(NCc2cnc3nc(N)nc(N)c3c2)cc1)C(=O)O` (centres undefined), the half-maximal inhibitory concentration (IC50) in assay [1] turned out to be 860 nM; at Dihydrofolate reductase, 27 nM; with L1210 it was 1400 nM.
In the case of `NCCCC(NC(=O)c1ccc(NCc2ccc3nc(N)nc(N)c3c2)cc1)C(=O)O` (centres undefined), the values for the half-inhibitory concentration (IC50) (in assay [1]; with L1210) were 180 nM and 280 nM, respectively.
Turning to `CN(Cc1cnc2nc(N)nc(N)c2n1)c1ccc(C(=O)NC(CCCNCC(=O)O)C(=O)O)cc1` (centres undefined), the concentration for half-maximal inhibition (IC50) turned out to be 4300 nM in assay [1], 50 nM against Dihydrofolate reductase and 1100 nM in the assay on L1210.
For `NCCCC(NC(=O)c1ccc(NCc2cnc3nc(N)nc(O)c3c2)cc1)C(=O)O` (centres undefined), in the assay with L1210, the IC50 is greater than 5000 nM.
As to `NCCCC(NC(=O)c1ccc(NCc2ccc3nc(N)nc(O)c3c2)cc1)C(=O)O` (centres undefined), the IC50 is 750 nM on Dihydrofolate reductase and greater than 5000 nM in the assay on L1210.
`NCCCC(NC(=O)c1ccc(NCc2ccc3nc(N)nc(N)c3n2)cc1)C(=O)O` (centres undefined) came in with an IC50 in the assay on L1210 of 660 nM.
Take `CN(Cc1cnc2nc(N)nc(N)c2n1)c1ccc(C(=O)NC(CCCN)C(=O)O)cc1` (centres undefined): the IC50 against Dihydrofolate reductase was 160 nM.
